# Screening results from PubChem.
# PHOSPHO1 inh = inhibitors of human PHOSPHO1 phosphatase | Q8TCT1 | recombinant PHOSPHO1, absorbance phosphatase assay | inhibition, % at 13.3 µM | actives 1.1% (n = 290,000); in the data active = inhibition above about 60%
# RGS4 act = potentiators or activators of RGS4. actives 0.92% (n = 310,000). B-score at 10 µM. AID 463111. HEK293 M3R/inducible RGS4, carbachol calcium flux Fluo4; hits give low values;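 active = B-score of the integrated calcium signal more than 4 SD below the library mean, with starting fluorescence not abnormally high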;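 also: negative B-score means reduced calcium response which marks RGS4 activation or potentiation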
#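 Assay system: Inducible-RGS4 HEK293 cells carrying M3 receptor | Schedule: Compound preincubation 20 min at room temperature before agonist | Signal: Kinetic calcium fluorescence imaging with Fluo4-AM dye, 2 µM | Read-out basis: B score from integrated fluorescence ratio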
# RGS4 block = inhibitors of human RGS4; P49798; HEK293 M3R/RGS4 inducible, Fluo-4 calcium flux; hits give high values; triggered by carbachol at its EC20; B-score at 10 µM; actives 0.45% (n = 310,000); AID 463165;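 active = B-score, a plate-corrected calcium signal, over three deviations above library mean, with baseline fluorescence within five deviations of library mean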;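 also: RGS4 expression induced by doxycycline in cells with stable M3 receptor; B-score is computed from the integrated fluorescence ratio over baseline after carbachol; higher B-score means a larger calcium signal and so more RGS4 inhibition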
# Target sequence (P49798 whole entry, looked up): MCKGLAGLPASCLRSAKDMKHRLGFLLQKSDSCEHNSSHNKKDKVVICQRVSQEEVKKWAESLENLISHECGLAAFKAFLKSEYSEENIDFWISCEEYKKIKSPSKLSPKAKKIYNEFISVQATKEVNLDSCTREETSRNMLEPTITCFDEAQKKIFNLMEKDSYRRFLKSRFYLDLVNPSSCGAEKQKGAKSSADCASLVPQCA
# MrgX1 agonist = human MrgX1 receptor agonism, primary screen; Q96LB2; MrgX1-HEK293 cells, Fluo-4 calcium fluorescence, agonist mode; hits give high values; B-score at 10 µM; actives 0.44% (n = 310,000); AID 588627;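 active = calcium response B-score plate-corrected fluorescence ratio at least 3 library SD, with starting fluorescence B-score inside 5 SD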
# Target sequence (Q96LB2 whole entry, looked up): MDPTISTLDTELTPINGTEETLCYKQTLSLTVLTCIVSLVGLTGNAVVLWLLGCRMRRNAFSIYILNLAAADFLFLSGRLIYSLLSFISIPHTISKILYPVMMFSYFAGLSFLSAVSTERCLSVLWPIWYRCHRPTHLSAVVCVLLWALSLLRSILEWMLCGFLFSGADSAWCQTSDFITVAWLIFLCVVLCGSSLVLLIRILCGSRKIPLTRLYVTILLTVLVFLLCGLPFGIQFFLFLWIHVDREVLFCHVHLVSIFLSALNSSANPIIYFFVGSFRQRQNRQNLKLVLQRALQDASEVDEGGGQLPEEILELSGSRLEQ
#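 Test system: HEK293 cells stably expressing human MrgX1 receptor; amount: 15,000 cells per well; doses: compound delivered in addition one of three; times: overnight plating before 1 h dye loading; detection: Fluo-4 NW calcium-flux fluorescence, kinetic read; read-out basis: B-scored fluorescence response ratio; controls: positive and negative controls per plate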
# MrgX1 allo act = allosterically activates human MrgX1 receptor signaling | Q96LB2 | B-score at 10 µM | actives 0.63% (n = 310,000) | MrgX1-HEK293, Fluo-4 calcium flux, FDSS; hits give high values;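 active = plate-corrected calcium response at least 3 library SD above typical, normal starting fluorescence, not activating the receptor alone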;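 also: compound read alongside a low EC10 to EC30 dose of BAM8-22 agonist; peak minus trough fluorescence over baseline measured at the second addition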
# MrgX1 antagonist = human MrgX1 receptor antagonism, primary screen | AID 588676 | B-score at 10 µM | MRGX1-HEK293 calcium flux, Fluo-4, BAM8-22 antagonism; hits give low values | actives 1.3% (n = 310,000);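 active = calcium-response B-score plate-corrected more than 3 library SD below zero, starting fluorescence within 5 deviations, no agonist response on first addition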;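 also: peak minus trough fluorescence over baseline after final BAM8-22 challenge near maximal dose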
# MrgX1 ant reconf = human MrgX1 receptor antagonism, re-confirmation screen. shares compounds with MrgX1 antagonist. MrgX1-HEK293, BAM8-22 calcium flux, Fluo-4; hits give low values. actives 19% (n = 2,300). remaining BAM8-22 calcium response % of control (hits give low values), % at 10 µM;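 active = remaining agonist calcium response no higher than 100% minus 3 SD of agonist-only control wells, with starting fluorescence near control levels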;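 also: agonist BAM8-22 given at a near maximal EC90 to ECmax level; peak minus minimum fluorescence divided by baseline after agonist addition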
# HEK293 Ca flux = activity in parental HEK293 cells lacking MrgX1; shares compounds with MrgX1 antagonist; Fluo-4 calcium fluorescence, FDSS; fluorescence ratio F(max-min)/F0 at 10 µM; actives 2% (n = 4,000);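 active = duplicate-averaged calcium fluorescence ratio at least three times the standard deviation of buffer wells, a nonspecific response in parental cells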
# HEK293 Ca counter = MrgX1 allosteric activator counter-screen hit in parental HEK293 cells; parental HEK293 calcium flux, Fluo-4 fluorescence ratio; hits give high values; fluorescence ratio F(max-min)/F0 at 10 µM; actives 0.4% (n = 4,000); shares compounds with MrgX1 antagonist;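 active = calcium fluorescence ratio, averaged over duplicates, at least 3 SD of the buffer-well ratio, meaning a nonspecific response in receptor-free cells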;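 also: untransfected parental HEK293 lacking MrgX1 used as counterscreen for MrgX1 allosteric activators; fluorescence change taken during the second addition on a kinetic imager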
# HEK293 Ca cntr2 = counter-screen for MrgX1 activators: effect in parental HEK293 cells. shares compounds with MrgX1 antagonist. Fluo-4 calcium fluorescence (FDSS); hits give high values. fluorescence ratio F(max-min)/F0 at 10 µM. actives 8.7% (n = 4,000). AID 624115;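 active = calcium fluorescence ratio at least three times the spread of buffer wells, meaning a non-specific response in parental cells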
# A number is an active result; – = inactive; · = not tested or not shown. Hits are enriched below; roughly 4.5% of the tested compounds scored in any of these assays.
SMILES,PHOSPHO1 inh,RGS4 act,RGS4 block,MrgX1 agonist,MrgX1 allo act,MrgX1 antagonist,MrgX1 ant reconf,HEK293 Ca flux,HEK293 Ca counter,HEK293 Ca cntr2
CC1(C)NC(=O)N(CC(=O)N2CCN(c3cccc(C(F)(F)F)c3)CC2)C1=O,·,–,–,–,–,-6.48,67.1%,–,–,–
Nc1c(C(=O)Nc2cccc(F)c2)nnn1-c1ccc2c(c1)OCCO2,–,–,–,–,–,–,·,·,·,·
CC(C)CC(=O)Nc1ccccc1N1CCOCC1,–,–,–,–,–,-4.6,–,–,48,–
C=CCn1c(C(C)C)nc2ccccc21,–,–,–,–,–,-6.7,–,–,–,–
COc1cc(NC(=O)c2ccc(S(=O)(=O)N(C)C)cc2)cc(OC)c1OC,–,–,–,–,–,-5.3,–,–,–,–
Cc1ccccc1C(=O)Oc1ccc2ccc(O)cc2c1,–,–,–,–,–,–,·,·,·,·
O=C(CCCCCNC(=O)N1CCn2c1nc1ccccc12)NCc1ccccc1,–,–,–,–,–,–,·,·,·,·
CC(=O)/C(=C/N(C)C)Sc1ccc(C)cc1,–,–,–,–,–,–,·,·,·,·
CC(=O)Nc1ccc(Oc2cnccn2)cc1,–,–,–,–,–,–,·,·,·,·
Cc1oc(-c2ccccc2F)nc1CS(=O)(=O)CC(=O)NC1CCCC1,–,–,–,–,–,–,·,·,·,·
COc1ccc(NC(=O)c2nc[nH]c2C(=O)N2CCN(C(=O)OC(C)(C)C)CC2)cc1,–,–,–,–,–,-7.7,–,–,–,–
COc1ccc(N/C(C)=C/C(=O)c2ccccc2)cc1,–,–,–,–,–,–,·,·,·,·
CC(C)CC(=O)Nc1c2c(nn1-c1ccc(F)cc1)CSC2,–,–,–,–,–,-7.66,–,–,–,–
CCCCCCCCCCOC(=O)Cn1c(COc2ccccc2OC)[n+](C)c2ccccc21,–,-8.4,–,–,–,-11,59%,–,–,–
Cc1cc(-c2ccccc2)nc(SCC(=O)N2CCCC2)n1,–,–,–,–,–,-5.42,–,–,–,–
O=C(N/N=C/c1c(O)ccc2ccccc12)c1ccc(CO)nc1,–,–,–,–,–,–,·,·,·,·
Cn1c(=O)[nH]c(=O)c2c1nc(N)n2Cc1ccccc1,–,–,–,–,–,–,·,·,·,·
CC(C)OCCCNC(=O)Cn1ccc2cc(S(=O)(=O)N3CCCCC3)ccc21,–,–,–,–,–,–,·,·,·,·
NC(=O)c1cc2ccncc2c2ccccc12,–,–,–,–,–,–,·,·,·,·
CN1CCN(C(c2ccc(Br)cc2)c2cc(Cl)c3cccnc3c2O)CC1 (stereo not drawn),–,–,–,–,–,-5.34,–,–,–,–
CC(C)Oc1ccc(/C=N/NC(=O)C(CSCc2ccccc2)NC(=O)c2ccc([N+](=O)[O-])cc2)cc1 (stereo not drawn),–,–,–,–,–,–,·,·,·,·
COc1ccccc1C(=O)NC(=O)COC(=O)Cn1cnc2c1c(=O)n(C)c(=O)n2C,·,–,–,–,–,–,·,·,·,·
Cc1ccc2[nH]c3c(N4CCN(Cc5ccccc5)CC4)ncnc3c2c1,–,–,–,–,–,-6.16,64.6%,–,–,–
O=[N+]([O-])c1ccc(/C=N/N=C/c2ccc([N+](=O)[O-])o2)o1,–,·,·,·,·,·,·,·,·,·
O=C(OCCN1CCCCC1)c1ccccc1Br,–,–,–,–,–,–,·,·,·,·
